Laboratory results published in ChEMBL document CHEMBL4823250, “Discovery of thalidomide-based PROTAC small molecules as the highly efficient SHP2 degraders” (Eur J Med Chem, 2021).
Active and inactive are the calls of the source. No cut-off for these calls is given here.

Key:
[1] = biological target: T1, Protein cereblon/Tyrosine-protein phosphatase non-receptor type 11 (Homo sapiens, UniProt Q06124+Q96SW2); assay: Protac activity at SHP2/CRBN in human MV4-11 cells assessed as SHP2 degradation at 8 nM measured after 12 hrs by Western blot analysis relative to control; format: cell-based
Summary of the method: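 MV4-11 cells (IMDM, 10% FBS, 37 °C, 5% CO2) plated at 1.0×10^6 cells/well and exposed 12 h to 8 or 200 nM. Lysis in RIPA with protease inhibitors, then SDS-PAGE, nitrocellulose transfer and anti-human SHP2 immunoblot. SHP2 signal normalized to GAPDH and percent degradation quantified by densitometry. Reported as the average of two independent measurements.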
Target sequence in this assay (Q96SW2 whole entry partner, one chain of several): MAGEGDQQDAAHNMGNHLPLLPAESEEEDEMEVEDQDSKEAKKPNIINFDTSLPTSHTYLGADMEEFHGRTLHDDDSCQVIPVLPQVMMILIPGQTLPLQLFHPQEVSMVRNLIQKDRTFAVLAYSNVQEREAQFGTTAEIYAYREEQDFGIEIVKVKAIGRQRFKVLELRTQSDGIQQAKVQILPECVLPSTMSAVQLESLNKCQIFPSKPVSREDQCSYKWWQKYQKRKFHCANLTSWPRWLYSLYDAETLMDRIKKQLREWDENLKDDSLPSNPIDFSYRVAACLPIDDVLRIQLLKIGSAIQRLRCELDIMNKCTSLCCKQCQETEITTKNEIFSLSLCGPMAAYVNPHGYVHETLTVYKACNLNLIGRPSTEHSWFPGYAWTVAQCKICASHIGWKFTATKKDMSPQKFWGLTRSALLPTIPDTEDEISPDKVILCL

[2] = system: MV4-11; assay: Antiproliferative activity against human MV4-11 cells assessed as inhibition of cell proliferation measured after 72 hrs by MTS assay; format: functional, cell-based; conditions: MV4-11, 72 h
Summary of the method: (§1)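 MV4;11 (ATCC, STR-authenticated) in IMDM with 10% FBS, penicillin/streptomycin, 37 °C, 5% CO2. Seeded at 1.0–4.0 × 10^4 cells/well, rested 2 h, then exposed to 0.01% DMSO or graded compound concentrations for 72 h. MTS/PMS added for 2–4 h. IC50 from sigmoidal variable-slope nonlinear regression; mean ± SEM of at least three separate assays, each in triplicate.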

[3] = system: MV4-11; assay: Induction of apoptosis in human MV4-11 cells assessed as viable cells at 70 nM measured after 48 hrs by Annexin V/FITC-PI staining based flowcytometry assay (reference value: 91%); format: functional
[4] = system: MV4-11; assay: Induction of apoptosis in human MV4-11 cells assessed as early apoptotic cells at 70 nM measured after 48 hrs by Annexin V/FITC-PI staining based flowcytometry assay (reference value: 2.99%); format: functional
[5] = system: MV4-11; assay: Induction of apoptosis in human MV4-11 cells assessed as late apoptotic cells at 70 nM measured after 48 hrs by Annexin V/FITC-PI staining based flowcytometry assay (reference value: 5.95%); format: functional
[6] = system: MV4-11; assay: Induction of apoptosis in human MV4-11 cells assessed as necrotic cells at 70 nM measured after 48 hrs by Annexin V/FITC-PI staining based flowcytometry assay (reference value: 0.07%); format: functional
[7] = system: MV4-11; assay: Induction of apoptosis in human MV4-11 cells assessed as viable cells at 200 nM measured after 48 hrs by Annexin V/FITC-PI staining based flowcytometry assay (reference value: 91%); format: functional
[8] = system: MV4-11; assay: Induction of apoptosis in human MV4-11 cells assessed as early apoptotic cells at 200 nM measured after 48 hrs by Annexin V/FITC-PI staining based flowcytometry assay (reference value: 2.99%); format: functional
[9] = system: MV4-11; assay: Induction of apoptosis in human MV4-11 cells assessed as late apoptotic cells at 200 nM measured after 48 hrs by Annexin V/FITC-PI staining based flowcytometry assay (reference value: 5.95%); format: functional
[10] = system: MV4-11; assay: Induction of apoptosis in human MV4-11 cells assessed as necrotic cells at 200 nM measured after 48 hrs by Annexin V/FITC-PI staining based flowcytometry assay (reference value: 0.07%); format: functional
[11] = system: MV4-11; assay: Induction of apoptosis in human MV4-11 cells assessed as viable cells at 600 nM measured after 48 hrs by Annexin V/FITC-PI staining based flowcytometry assay (reference value: 91%); format: functional
[12] = system: MV4-11; assay: Induction of apoptosis in human MV4-11 cells assessed as early apoptotic cells at 600 nM measured after 48 hrs by Annexin V/FITC-PI staining based flowcytometry assay (reference value: 2.99%); format: functional
[13] = system: MV4-11; assay: Induction of apoptosis in human MV4-11 cells assessed as late apoptotic cells at 600 nM measured after 48 hrs by Annexin V/FITC-PI staining based flowcytometry assay (reference value: 5.95%); format: functional
[14] = system: MV4-11; assay: Induction of apoptosis in human MV4-11 cells assessed as necrotic cells at 600 nM measured after 48 hrs by Annexin V/FITC-PI staining based flowcytometry assay (reference value: 0.07%); format: functional
[15] = system: MV4-11; assay: Cytotoxicity against CRBN knock out human MV4-11 cells assessed as cell viability measured after 72 hrs by MTS assay; format: cell-based; conditions: MV4-11, 72 h
Summary of the method: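 MV4;11 cells with CRBN knocked out, cultured in IMDM with 10% FBS, penicillin/streptomycin, 37 °C, 5% CO2. Seeded at 1.0–4.0 × 10^4 cells/well, rested 2 h, then given 0.01% DMSO or graded compound concentrations for 72 h. Viability by MTS/PMS over 2–4 h. IC50 from sigmoidal variable-slope fit; mean ± SEM of ≥3 assays in triplicate.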

[16] = system: MV4-11; assay: Cytotoxicity against human MV4-11 cells assessed as cell viability measured after 72 hrs by MTS assay; format: functional, cell-based; conditions: MV4-11, 72 h; summary of the method: as §1
[17] = system: MV4-11; assay: Cell cycle arrest in human MV4-11 cells assessed as accumulation at G1 phase at 200 nM measured after 24 hrs by PI staining based flow cytometry assay; format: functional
Summary of the method: (§2)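 MV4-11 cells treated 24 h, then washed twice in cold PBS and fixed in ethanol overnight at 4 °C. Stained with propidium iodide plus RNase for 15 min at 37 °C. Cell-cycle distribution measured by flow cytometry.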

[18] = biological target: T1, Protein cereblon/Tyrosine-protein phosphatase non-receptor type 11; assay: Protac activity at SHP2/CRBN in human MV4-11 cells assessed as decrease in SHP2 protein level measured after 12 hrs by Western blot analysis; format: cell-based; conditions: dose 8-500 nM
Summary of the method: (§3)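 MV4-11 cells, 1.0×10^6 cells/well, treated 12 h across a concentration series. Lysed in RIPA plus protease inhibitors, separated by SDS-PAGE onto nitrocellulose and immunoblotted for SHP2 with GAPDH as loading control. Band intensities normalized to GAPDH; DC50 derived from the quantified SHP2 levels.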
Target sequence in this assay (Q96SW2 whole entry partner, one chain of several): as above

[19] = biological target: T1, Protein cereblon/Tyrosine-protein phosphatase non-receptor type 11; assay: Protac activity at SHP2/CRBN in human MV4-11 cells assessed as induction of SHP2 degradation measured after 12 hrs by Western blot analysis; format: cell-based; summary of the method: as §3
Target sequence in this assay (Q96SW2 whole entry, one chain of several): as the sequence (Q96SW2 whole entry partner, one chain of several) above

[20] = biological target: T1, Protein cereblon/Tyrosine-protein phosphatase non-receptor type 11; assay: Protac activity at SHP2/CRBN in human MV4-11 cells assessed as SHP2 degradation at 100 nM measured after 6 hrs by Western blot analysis relative to control; format: cell-based
Target sequence in this assay (Q96SW2 whole entry partner, one chain of several): as above

[21] = biological target: T1, Protein cereblon/Tyrosine-protein phosphatase non-receptor type 11; assay: Protac activity at SHP2/CRBN in human MV4-11 cells assessed as SHP2 degradation at 100 nM measured after 24 hrs by Western blot analysis relative to control; format: cell-based
Target sequence in this assay (Q96SW2 whole entry partner, one chain of several): as above

[22] = system: MV4-11; assay: Cell cycle arrest in human MV4-11 cells assessed as accumulation at G1 phase measured after 24 hrs by PI staining based flow cytometry assay; format: functional; summary of the method: as §2
[23] = biological target: T2, Tyrosine-protein phosphatase non-receptor type 11 (Homo sapiens) (UniProt Q06124); assay: Induction of SHP2 degradation in CRBN knock out human MV4-11 cells at 8 to 200 nM measured after 12 hrs by Western blot analysis; format: cell-based; conditions: dose 8-200 nM
T2 sequence (whole entry): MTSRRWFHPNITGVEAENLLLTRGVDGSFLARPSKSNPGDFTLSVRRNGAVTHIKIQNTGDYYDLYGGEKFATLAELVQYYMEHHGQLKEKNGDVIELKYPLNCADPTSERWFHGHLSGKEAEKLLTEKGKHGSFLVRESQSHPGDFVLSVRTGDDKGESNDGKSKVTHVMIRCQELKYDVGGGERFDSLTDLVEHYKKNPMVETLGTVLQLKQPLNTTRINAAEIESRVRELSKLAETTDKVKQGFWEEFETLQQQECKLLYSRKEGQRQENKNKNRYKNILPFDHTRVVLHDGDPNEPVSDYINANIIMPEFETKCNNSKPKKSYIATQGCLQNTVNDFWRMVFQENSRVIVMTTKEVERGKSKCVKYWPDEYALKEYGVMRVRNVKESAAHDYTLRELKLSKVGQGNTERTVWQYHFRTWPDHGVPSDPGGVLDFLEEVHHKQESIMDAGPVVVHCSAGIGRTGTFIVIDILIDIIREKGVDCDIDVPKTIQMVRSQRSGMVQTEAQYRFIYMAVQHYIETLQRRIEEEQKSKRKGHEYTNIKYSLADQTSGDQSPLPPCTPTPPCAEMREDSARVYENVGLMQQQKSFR

[24] = biological target: T3, Tyrosine-protein phosphatase non-receptor type 11 (Homo sapiens, UniProt Q06124); assay: Inhibition of human SHP2 catalytic activity
T3 sequence (Q06124 whole entry): T2 sequence (whole entry)

[25] = Homo sapiens, MV4-11, read-out: Activity

Compound: C[C@@H]1OCC2(CCN(c3cnc(Sc4cccc(NC(=O)CCC(=O)NCCCCCCCCCCNc5cccc6c5C(=O)N(C5CCC(=O)NC5=O)C6=O)c4Cl)c(N)n3)CC2)[C@@H]1N (stereo not given in full)
- Activity [1]: 0%

Compound: C[C@@H]1OCC2(CCN(c3cnc(Sc4cccc(NC(=O)CCC(=O)NCCOCCNc5cccc6c5C(=O)N(C5CCC(=O)NC5=O)C6=O)c4Cl)c(N)n3)CC2)[C@@H]1N (stereo not given in full)
- Activity [1]: 6%

Compound: CC1(N)CCN(c2cnc(-c3cccc(Cl)c3Cl)c(N)n2)CC1
- IC50 [2]: 475 nM
- Activity [3]: 94%
- Activity [4]: 3.98%
- Activity [5]: 4.52%
- Activity [6]: 0.078%
- Activity [7]: 88.5%
- Activity [8]: 4.68%
- Activity [9]: 6.43%
- Activity [10]: 0.099%
- Activity [11]: 86.5%
- Activity [12]: 5.08%
- Activity [13]: 7.74%
- Activity [14]: 0.098%
- IC50 [15]: 803 nM
- IC50 [16]: 572 nM
- Activity [17]: Active

Compound: C[C@@H]1OCC2(CCN(c3cnc(Sc4cccc(NC(=O)CCC(=O)NCCCCCCCCCCCNc5cccc6c5C(=O)N(C5CCC(=O)NC5=O)C6=O)c4Cl)c(N)n3)CC2)[C@@H]1N (stereo not given in full)
- Activity [1]: 26%

Compound: C[C@@H]1OCC2(CCN(c3cnc(Sc4cccc(NC(=O)CCC(=O)NCCCOCCOCCOCCCNc5cccc6c5C(=O)N(C5CCC(=O)NC5=O)C6=O)c4Cl)c(N)n3)CC2)[C@@H]1N (stereo not given in full)
- Activity [1]: 46%
- Activity [18]: Dose-Dependent Effect
- DC50 [19]: 6.02 nM
- Activity [20]: > 50%
- Activity [21]: > 90%
- IC50 [2]: 207 nM
- Activity [22]: Dose-Dependent Effect
- viability at 0.07 µM [3, 25]: 87.5%
- Activity [4]: 4.76%
- Activity [5]: 8.01%
- Activity [6]: 0.175%
- viability at 0.2 µM [7, 25]: 81%
- Activity [8]: 7.23%
- Activity [9]: 11.3%
- Activity [10]: 0.39%
- viability at 0.6 µM [11, 25]: 76.9%
- Activity [12]: 7.88%
- Activity [13]: 14.3%
- Activity [14]: 0.907%
- Activity [23]: inactive
- IC50 [15]: 2630 nM
- IC50 [16]: 207 nM
- IC50 [24]: 202 nM

Compound: C[C@@H]1OCC2(CCN(c3cnc(Sc4cccc(NC(=O)CCC(=O)NCCOCCOCCOCCNc5cccc6c5C(=O)N(C5CCC(=O)NC5=O)C6=O)c4Cl)c(N)n3)CC2)[C@@H]1N (stereo not given in full)
- Activity [1]: 28%

Compound: C[C@@H]1OCC2(CCN(c3cnc(Sc4cccc(NC(=O)CCC(=O)NCCCCCCCCCNc5cccc6c5C(=O)N(C5CCC(=O)NC5=O)C6=O)c4Cl)c(N)n3)CC2)[C@@H]1N (stereo not given in full)
- Activity [1]: 23%

Compound: C[C@@H]1OCC2(CCN(c3cnc(Sc4cccc(NC(=O)CCC(=O)NCCOCCOCCOCCNc5ccc6c(c5)C(=O)N(C5CCC(=O)NC5=O)C6=O)c4Cl)c(N)n3)CC2)[C@@H]1N (stereo not given in full)
- Activity [1]: < 5%
